{
  "source": "ChEMBL document CHEMBL4334552",
  "about": "“Discovery of BMS-986260, a Potent, Selective, and Orally Bioavailable TGFβR1 Inhibitor as an Immuno-oncology Agent” (ACS Med Chem Lett, 2020)",
  "key": {"[1]": {"experiment": "Cmax in Balb/C mouse at 10 mg/kg, po", "type": "ADME, organism-based", "parameters": "dose 10 mg/kg, route oral", "conditions": "in vivo", "method_in_brief": "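Male Balb/C mice, n = 3, dosed at 5 mg/kg iv or 10 mg/kg po. The vehicle was 70% 25 mM acetate buffer pH 4.0, 5% ethanol and 25% PEG 400.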"}, "[2]": {"experiment": "MRT in Beagle dog at 1 mg/kg, iv", "type": "ADME, organism-based, Canis lupus familiaris", "conditions": "in vivo", "method_in_brief": "(§1)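 Male Beagle dogs (n = 2) were pretreated with pentagastrin and dosed iv at 1 mg/kg and po at 5 mg/kg. The oral vehicle was 5% ethanol, 45% PEG400 and 50% 25 mM acetate buffer pH 4.0. The iv vehicle was 5:45:50 EtOH/PEG400/saline at 1 mL/kg.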"}, "[3]": {"experiment": "Cardiovascular toxicity in rat 1 mg/kg, po dosed every 3 days on and 4 days off treatment regime for 1 month", "type": "organism-based", "conditions": "in vivo"}, "[4]": {"experiment": "Efflux ratio of permeability in human Caco2 cells", "type": "ADME, cell-based", "conditions": "Caco-2"}, "[5]": {"experiment": "Half life in dog hepatocytes", "type": "ADME, cell-based, Canis lupus familiaris, Hepatocyte"}, "[6]": {"experiment": "Cardiovascular toxicity in dog assessed as aortic pathology at 5 mg/kg, po for 10 days", "type": "organism-based, Canis lupus familiaris", "conditions": "in vivo, 240 h", "method_in_brief": "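Exploratory toxicology studies of 10 days with daily oral dosing in rats and dogs. Cardiovascular findings, including valvulopathy and aortic pathology, were assessed.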"}, "[7]": {"experiment": "Cardiovascular toxicity in dog at 5 mg/kg, po dosed every 3 days on and 4 days off treatment regime for 1 month", "type": "organism-based, Canis lupus familiaris", "conditions": "in vivo"}, "[8]": {"experiment": "Half life in dog liver microsomes in presence of UGT/UDPGA", "type": "ADME, Canis lupus familiaris, Microsome"}, "[9]": {"experiment": "Oral bioavailability in Balb/C mouse at 10 mg/kg", "type": "ADME, organism-based", "conditions": "in vivo", "method_in_brief": "(§2)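 Male Balb/C mice (n = 3) dosed iv at 5 mg/kg and po at 10 mg/kg. Vehicle was 70% 25 mM acetate buffer pH 4.0, 5% ethanol and 25% PEG 400.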"}, "TGF-beta receptor type-1 [10]": {"biological_target": "T1, TGF-beta receptor type-1 (Mus musculus, UniProt Q64729)", "T1 sequence (Q64729 whole entry)": "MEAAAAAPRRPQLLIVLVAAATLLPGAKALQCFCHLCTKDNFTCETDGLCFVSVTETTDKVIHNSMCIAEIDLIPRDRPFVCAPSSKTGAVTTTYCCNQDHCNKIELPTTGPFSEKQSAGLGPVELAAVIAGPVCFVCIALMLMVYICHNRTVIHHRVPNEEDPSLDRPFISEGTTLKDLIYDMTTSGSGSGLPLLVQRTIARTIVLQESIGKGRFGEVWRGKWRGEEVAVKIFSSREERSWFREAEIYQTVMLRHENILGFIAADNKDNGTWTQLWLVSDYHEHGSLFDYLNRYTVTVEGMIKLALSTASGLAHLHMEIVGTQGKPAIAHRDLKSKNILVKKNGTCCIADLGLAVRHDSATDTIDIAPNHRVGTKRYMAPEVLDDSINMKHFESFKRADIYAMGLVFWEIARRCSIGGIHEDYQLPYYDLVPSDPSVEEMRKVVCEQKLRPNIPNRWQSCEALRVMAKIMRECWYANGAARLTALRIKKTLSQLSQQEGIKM", "experiment": "Inhibition of TGFbetaR1 in TGFbeta-stimulated mouse NIH3T3 cells assessed as reduction in SMAD3 phosphorylation", "type": "cell-based"}, "[11]": {"experiment": "Total AUC in Beagle dog at 1 mg/kg, iv", "type": "ADME, organism-based, Canis lupus familiaris", "parameters": "dose 1 mg/kg, time AUCmax, route intravenous", "conditions": "in vivo", "method_in_brief": "as §1"}, "Cytochrome P450 2C19": {"biological_target": "Cytochrome P450 2C19 (Homo sapiens, UniProt P33261)", "sequence (P33261 whole entry)": "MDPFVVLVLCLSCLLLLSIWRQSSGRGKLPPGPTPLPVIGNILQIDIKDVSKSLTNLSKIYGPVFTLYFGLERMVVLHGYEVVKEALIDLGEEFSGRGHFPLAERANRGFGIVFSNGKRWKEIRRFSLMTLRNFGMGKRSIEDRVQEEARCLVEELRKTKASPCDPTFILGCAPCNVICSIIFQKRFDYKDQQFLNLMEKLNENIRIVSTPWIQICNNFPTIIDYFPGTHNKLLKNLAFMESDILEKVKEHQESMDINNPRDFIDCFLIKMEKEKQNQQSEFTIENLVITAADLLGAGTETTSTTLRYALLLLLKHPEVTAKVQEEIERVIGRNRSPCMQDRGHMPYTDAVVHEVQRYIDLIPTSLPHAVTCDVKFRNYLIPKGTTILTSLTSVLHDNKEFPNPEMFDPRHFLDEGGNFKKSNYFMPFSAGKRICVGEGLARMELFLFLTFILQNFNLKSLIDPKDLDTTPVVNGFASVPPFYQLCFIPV", "experiment": "Inhibition of recombinant CYP2C19 (unknown origin)", "type": "ADME"}, "PXR": {"biological_target": "T2, PXR (Homo sapiens, UniProt O75469)", "T2 sequence (O75469 whole entry)": "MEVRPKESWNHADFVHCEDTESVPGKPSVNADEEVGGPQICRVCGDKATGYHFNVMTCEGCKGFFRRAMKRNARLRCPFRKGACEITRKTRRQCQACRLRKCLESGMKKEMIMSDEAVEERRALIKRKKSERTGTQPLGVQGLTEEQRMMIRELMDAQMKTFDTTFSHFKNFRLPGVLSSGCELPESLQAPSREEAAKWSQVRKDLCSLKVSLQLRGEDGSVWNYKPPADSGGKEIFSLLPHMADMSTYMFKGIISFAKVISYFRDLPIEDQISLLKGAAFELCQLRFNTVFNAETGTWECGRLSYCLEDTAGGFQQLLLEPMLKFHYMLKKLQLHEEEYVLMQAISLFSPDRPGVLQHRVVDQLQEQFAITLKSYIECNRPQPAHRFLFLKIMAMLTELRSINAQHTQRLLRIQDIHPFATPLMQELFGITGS", "experiment": "Activation of PXR (unknown origin) relative to control"}, "Cytochrome P450 2D6": {"biological_target": "Cytochrome P450 2D6 (Homo sapiens, UniProt P10635)", "sequence (P10635 whole entry)": "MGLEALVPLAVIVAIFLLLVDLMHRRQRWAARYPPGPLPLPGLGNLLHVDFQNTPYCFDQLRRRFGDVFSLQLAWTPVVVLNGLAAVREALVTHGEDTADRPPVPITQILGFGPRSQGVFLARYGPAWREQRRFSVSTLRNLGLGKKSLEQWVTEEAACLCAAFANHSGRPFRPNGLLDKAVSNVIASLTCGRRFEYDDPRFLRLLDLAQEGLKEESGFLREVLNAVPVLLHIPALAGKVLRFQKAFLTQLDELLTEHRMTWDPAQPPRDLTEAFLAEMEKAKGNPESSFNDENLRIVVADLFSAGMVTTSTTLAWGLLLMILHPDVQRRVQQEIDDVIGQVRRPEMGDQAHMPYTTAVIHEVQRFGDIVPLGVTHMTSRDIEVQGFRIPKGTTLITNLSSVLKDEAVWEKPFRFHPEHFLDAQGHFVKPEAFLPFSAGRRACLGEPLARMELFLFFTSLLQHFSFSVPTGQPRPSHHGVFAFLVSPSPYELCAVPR", "experiment": "Induction of recombinant CYP2D6 (unknown origin) up to 24 microM", "type": "ADME", "conditions": "recombinant enzyme"}, "[12]": {"experiment": "Total AUC in Balb/C mouse at 10 mg/kg, po", "type": "ADME, organism-based", "parameters": "dose 10 mg/kg, route oral, time AUCmax", "conditions": "in vivo", "method_in_brief": "as §2"}, "[13]": {"experiment": "Tmax in Sprague Dawley rat at 10 mg/kg, po", "type": "ADME, organism-based", "conditions": "in vivo", "method_in_brief": "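Male Sprague–Dawley rats (n = 3) received a PEG400 solution iv at 5 mg/kg and po at 10 mg/kg.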"}, "Cytochrome P450 2C8": {"biological_target": "T3, Cytochrome P450 2C8 (Homo sapiens, UniProt P10632)", "T3 sequence (P10632 whole entry)": "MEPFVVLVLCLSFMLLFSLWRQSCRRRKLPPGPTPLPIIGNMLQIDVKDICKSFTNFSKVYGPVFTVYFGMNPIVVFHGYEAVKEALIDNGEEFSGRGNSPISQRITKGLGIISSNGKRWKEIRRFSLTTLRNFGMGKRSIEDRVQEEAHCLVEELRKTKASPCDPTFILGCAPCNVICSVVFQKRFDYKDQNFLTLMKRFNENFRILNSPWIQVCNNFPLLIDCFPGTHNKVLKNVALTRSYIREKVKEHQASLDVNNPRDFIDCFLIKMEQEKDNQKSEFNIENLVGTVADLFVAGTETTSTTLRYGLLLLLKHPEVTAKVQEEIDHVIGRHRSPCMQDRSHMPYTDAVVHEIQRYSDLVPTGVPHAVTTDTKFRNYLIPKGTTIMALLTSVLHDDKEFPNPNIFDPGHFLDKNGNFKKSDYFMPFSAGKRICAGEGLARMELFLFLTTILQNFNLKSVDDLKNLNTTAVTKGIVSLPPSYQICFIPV", "experiment": "Induction of recombinant CYP2C8 (unknown origin) up to 24 microM", "type": "ADME", "conditions": "recombinant enzyme"}, "MC-38": {"test_system": "MC-38", "experiment": "Induction of long-term antitumor memory response in compound-mediated tumor cured C57Bl/6 mouse allografted with mouse MC38 cells assessed as reduction in tumor growth following rechallenge with newly implanted mouse MC38 cells treated at 3.75 to 15 mg/kg, po qd for 28 days and cotreated with anti-PD1 at 10 mg/kg, ip every 4 days for 3 doses prior to MC38 cells rechallenge by digital caliper analysis", "type": "functional, organism-based", "method_in_brief": "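Mice cured by oral dosing plus anti-PD-1 (10 mg/kg IP, every 4 days, three doses) were re-implanted with MC38 or LL2 cells. Tumor growth was compared with naive mice.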"}, "4T1": {"test_system": "4T1", "experiment": "Inhibition of metastasis in mouse 4T1 cells allografted in Balb/C mouse at 3.75 to 7.5 mg/kg, po qd for 28 days cotreated with anti-PD1 at 10 mg/kg, ip every 4 days for 3 doses by India ink/Fekete's solution based staining", "type": "functional, organism-based"}, "[14]": {"experiment": "Tmax in Beagle dog at 5 mg/kg, po", "type": "ADME, organism-based, Canis lupus familiaris", "conditions": "in vivo", "method_in_brief": "as §1"}, "TGF-beta receptor type-1 [15]": {"biological_target": "TGF-beta receptor type-1 (Homo sapiens, UniProt P36897, T204D)", "sequence (P36897 34-503 T204D limits assumed)": "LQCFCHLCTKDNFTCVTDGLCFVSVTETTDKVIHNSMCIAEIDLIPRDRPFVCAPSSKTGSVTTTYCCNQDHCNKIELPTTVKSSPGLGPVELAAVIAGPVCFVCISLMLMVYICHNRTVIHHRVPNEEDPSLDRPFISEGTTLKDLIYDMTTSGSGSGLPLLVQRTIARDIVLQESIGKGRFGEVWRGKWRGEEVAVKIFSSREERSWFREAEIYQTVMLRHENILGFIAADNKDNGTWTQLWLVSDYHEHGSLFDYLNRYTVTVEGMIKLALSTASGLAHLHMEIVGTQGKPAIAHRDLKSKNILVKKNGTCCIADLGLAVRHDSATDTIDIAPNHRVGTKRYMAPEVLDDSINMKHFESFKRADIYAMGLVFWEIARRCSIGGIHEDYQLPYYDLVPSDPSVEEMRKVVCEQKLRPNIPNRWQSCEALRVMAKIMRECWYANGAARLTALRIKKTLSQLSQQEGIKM", "experiment": "Inhibition of His-tagged TGFBR1 kinase domain T204D mutant (unknown origin) incubated for 1 hr by HTRF analysis"}},
  "note": "Active and inactive are the calls of the source. The calls are words filed in the database; no cut-off is given here.",
  "data": [
    {"smiles": "N#Cc1cnc2ccc(-c3c(-c4ccc(F)c(Cl)c4)ncn3CCO)nn12", "values": [
      {"measurement": "Cmax", "setting": "[1]", "result": 16, "unit": "µM"},
      {"measurement": "MRT", "setting": "[2]", "result": 3.1, "unit": "h"},
      {"measurement": "Activity", "setting": "[3]", "result": "Non-Toxic"},
      {"measurement": "efflux ratio", "setting": "[4]", "result": 2.5},
      {"measurement": "half-life", "setting": "[5]", "result": 1.03, "unit": "h"},
      {"measurement": "Activity", "setting": "[6]", "result": "Toxic"},
      {"measurement": "Activity", "setting": "[7]", "result": "Non-Toxic"},
      {"measurement": "half-life", "setting": "[8]", "result": 1.53, "unit": "h"},
      {"measurement": "bioavailability", "setting": "[9]", "result": "> 100", "unit": "%"},
      {"measurement": "IC50", "setting": "TGF-beta receptor type-1 [10]", "result": 50, "unit": "nM"},
      {"measurement": "AUC", "setting": "[11]", "result": 7, "unit": "µM·h"},
      {"measurement": "IC50", "setting": "Cytochrome P450 2C19", "result": "> 20000", "unit": "nM"},
      {"measurement": "Emax", "setting": "PXR", "result": 44, "unit": "%"},
      {"measurement": "Activity", "setting": "Cytochrome P450 2D6", "result": "Not Active"},
      {"measurement": "AUC", "setting": "[12]", "result": 80.5, "unit": "µM·h"},
      {"measurement": "Tmax", "setting": "[13]", "result": 1.1, "unit": "h"},
      {"measurement": "Activity", "setting": "Cytochrome P450 2C8", "result": "Not Active"},
      {"measurement": "Activity", "setting": "MC-38", "result": "Active"},
      {"measurement": "inhibition", "setting": "4T1", "result": "Active"},
      {"measurement": "Tmax", "setting": "[14]", "result": 0.67, "unit": "h"},
      {"measurement": "IC50", "setting": "TGF-beta receptor type-1 [15]", "result": 1.6, "unit": "nM"}
    ]}
  ]
}
